Source: PubChem BioAssay (SRMLSC)
The full list was thinned out, with hits kept by preference.
Yeast lifespan up – compounds extending yeast replicative lifespan, primary screen, S. cerevisiae, OD615; S. cerevisiae growth with nicotinamide; deaD strain in restrictive glucose medium; inhibition of the nicotinamide effect, % at 10 µM; 0.68% of 130,000 active;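 active = inhibition above a set limit, placed 3 SD over the median of all compounds, cut at about 26% in these data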;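 also: 0% = nicotinamide-treated wells and 100% = cells grown without nicotinamide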
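Assay system: engineered S. cerevisiae DeaD replicative-lifespan strain, galactose-grown log-phase cells; Buffer or medium: CSMM-D glucose medium, restrictive; Probe or stimulus: nicotinamide 1.5 mM; Compound: single dose 10 µM compound, 0.25% DMSO; Schedule: 4 h preincubation then 48 h treatment at 30 °C; Technique: OD615 measurement.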
PostGolgi ctrl – growth inhibition of yeast control strain, primary screen, counter-screen for post-Golgi transport modulator project. efflux-deficient yeast background strain, growth absorbance A615, 16 h. inhibition, % at 10 µM. 5% of 98,000 active. AID 738, 2007
BB579 growth dn – growth inhibitors of yeast BB579 in restrictive medium, primary screen, yeast lifespan-shortening project, S. cerevisiae; OD615, 48 h; inhibition, % at 10 µM; 0.51% of 140,000 active; AID 804, 2007;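 active = inhibition above a set limit, 3 SD over the mean compound inhibition, cut at about 44% in these data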
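Test system: Saccharomyces cerevisiae DeaD strain BB579, replicative lifespan model yeast | Buffer or medium: Restrictive CSMM-D medium | Doses: One dose, 10 µM compound with 0.25% DMSO | Incubation: 48 h exposure, 30 °C | Detection: Culture absorbance at 615 nm | Control set: Amphotericin B at 10 µg/mL as positive control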
PostGolgi yeast – phenotypic screen on post-Golgi transport, primary screen | post-Golgi transport phenotypic cell assay | inhibition, % at 10 µM | 0.9% of 98,000 active;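 also: yeast cells grown in 1536-well plates; yeast grown about 18 h at 30C before absorbance read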
Numbers without * were called inactive; · = not tested or not shown. Rule as the data show it, unless noted: active = inhibition above about 30%; inactive = the rest.

SMILES	Yeast lifespan up	PostGolgi ctrl	BB579 growth dn	PostGolgi yeast
CCOC(=O)N1CCN(c2c(NCCCN3CCCCCC3)c(=O)c2=O)CC1	-0.2	8.6	-11.0	-2.5
O=C(OCc1cnc(Cl)s1)c1ccccc1Cl	-8.1	9.6	-35.8	-3.8
COc1ccc(C2CC(C(F)(F)F)n3ncc(C(=O)Nc4cccc(O)c4)c3N2)cc1OC (configuration not stated)	-3.4	-4.3	-0.7	0.3
CCN1C(=S)SC(=O)C1=C1C=C(C)OC(C)=C1	-1.4	1.7	-20.6	0.6
O=C(CCc1ccccc1)Nc1cc(C(F)(F)F)ccc1Cl	-6.6	10.7	-33.5	5.7
CC1CCCCC1NC(=O)Cn1c(CN2CCCCC2)nc2ccccc2c1=O (configuration not stated)	-23.6	3.5	-27.1	8.6
O=C(/C=C/c1ccc(Cl)cc1)c1cccnc1	-5.8	15.5	-19.0	38.6*
CC1CCN(C(=O)C2CCN(S(=O)(=O)c3cccc4nonc34)CC2)CC1	-25.4	31.5*	-34.8	8.1
COc1cc(NC(=O)NCc2ccncc2)cc(OC)c1OC	-3.3	3.9	-29.7	1.8
Cc1ccc(C2NC(=O)c3c(sc4c3CCN(C)C4)N2)o1 (configuration not stated)	-21.7	-0.6	2.0	32.5*
Cc1ccc(NC(=O)c2ccc(OC(=O)C(C)Oc3ccc(Cl)cc3C)cc2)cc1 (configuration not stated)	6.3	·	-19.7	·
N#Cc1ccccc1OCC(=O)NC(N)=O	-9.8	10.9	11.0	-0.5
Cc1cc(C)c(C)c(S(=O)(=O)N2C(=S)NC(=O)C2CC(C)C)c1C (configuration not stated)	-6.8	33.0*	-6.9	1.3
CCOC(=O)/C(=C\c1ccc(Cl)cc1)c1nc2sc(C)c(C)c2c(=O)[nH]1	32.1*	·	-14.5	·
COc1cc(C)c(/C=C(\C#N)C(=O)Nc2cccc(C)c2)cc1C(C)C	2.3	·	-33.1	·
COc1ccc(-n2c(O)c(/C=N/n3cnnc3)c3ccccc3c2=O)cc1	-21.4	12.7	-14.4	1.3
N#Cc1nc(Cc2ccccc2)oc1NCc1ccccc1Cl	3.1	46.0*	-19.3	17.2
CCn1c(SCC(=O)Nc2nnc(C)s2)nc2c(c1=O)SC(C)C2 (configuration not stated)	-5.5	38.7*	-28.9	-7.4
O=C(O)CSc1cc(C(F)(F)F)nc(-c2ccccn2)n1	-24.4	-4.0	-6.2	0.3
Cc1cc(C)c2c3c(sc2n1)C(c1cccc(F)c1)C(C#N)=C(N)O3 (configuration not stated)	-6.2	73.7*	23.8	19.2
Cc1cc(N2CCOCC2)ccc1/C=C\[N+](=O)[O-]	34.1*	·	8.8	·
O=C1CNC(=O)/C1=C/c1ccccc1	29.4*	·	-51.6	·
COc1ccccc1NC(=O)N1CCN(c2ncccn2)CC1	-10.2	4.9	-37.8	4.7
CCSc1nnc(NC(=O)CSc2nc3c(c(=O)n2CC)SC(C)C3)s1 (configuration not stated)	-27.2	-6.0	-16.2	-1.1
CC(C(=O)Nc1ccccc1Sc1ccccc1)N(c1ccccc1)S(C)(=O)=O (configuration not stated)	25.7	23.5	-27.4	-4.4
SMILES	Yeast lifespan up	PostGolgi ctrl	BB579 growth dn	PostGolgi yeast
Cn1c(/N=C/c2c[nH]c3ccccc23)nc2ccccc21	-11.1	-2.0	15.7	-2.0
O=C(c1ccco1)n1nc(NCc2ccccc2)nc1NCc1ccccc1	-4.9	78.6*	-19.7	1.7
COc1nc(Nc2cccc(C)c2)nc(N2CCCCC2)n1	-6.0	36.0*	-38.2	5.5
COC(=O)CNC(=O)CSc1nc(N)cc(=O)[nH]1	-4.1	30.6*	12.2	7.3
CCOC(=O)C1CCCN(S(=O)(=O)c2cccc3cccnc23)C1 (configuration not stated)	-9.6	-0.9	4.6	-4.2
Cn1c(SC2CCCCC2=O)nnc1-c1ccncc1 (configuration not stated)	-22.3	5.2	-30.9	2.3
Cc1c(Cl)cccc1NC(=O)c1ccc(-n2ccnc2)nc1	-17.8	33.9*	-23.9	2.1
Cc1ccc(S(=O)(=O)Cn2nnnc2C(CC(C)C)N2CCN(c3ccccc3)CC2)cc1 (configuration not stated)	·	·	-61.8	·
Cc1nn2c(-n3ccnc3)c3c(nc2c1-c1ccccc1)CCC3	-13.6	81.3*	-51.1	74.2*
CN(c1ccc(C(=O)N2CCCCC2)cc1)S(C)(=O)=O	-0.9	18.6	-15.8	-7.0
Cc1ccc(/C=N/Nc2ccc(Cl)c(C(=O)O)c2)s1	-0.4	·	3.3	·
O=C(CC1SC(=O)N(c2ccccc2)C1=O)Nc1ccccc1 (configuration not stated)	16.0	-1.9	3.5	-0.5
NS(=O)(=O)c1ccc(CCNC2CC(=O)N(CCc3ccccc3)C2=O)cc1 (configuration not stated)	3.0	4.1	-23.2	13.6
Cn1c(=O)c2c(nc(SCC(=O)OCc3ccccc3)n2C)n(C)c1=O	-17.0	33.9*	-46.5	0.3
CCOc1ccc(-c2[nH]ncc2Oc2cccc(OC)c2)c(O)c1	-24.1	75.1*	85.8*	85.7*
CS(=O)(=O)N(CC(=O)O)c1ccc(Oc2ccccc2)cc1	-2.6	35.6*	-0.2	9.0
O=C(CC(=O)NC1CCCCC1)N/N=C/c1ccc(Cl)cc1	-4.3	14.3	-34.1	2.2
CC1(C)CC(=O)C2=C(C1)N=c1s/c(=C/c3ccc(F)c(F)c3)c(=O)n1C2c1ccc(F)cc1 (configuration not stated)	-11.9	31.0*	-55.2	22.8
Clc1ccc(N/N=C/c2ccncc2)cc1Cl	-11.7	·	49.3*	·
CC(=O)Nc1ccc(S(=O)(=O)Nc2nc3ccc(C)cc3s2)cc1	-4.2	5.2	10.4	-5.5
CCCCn1c(=O)c2c(O)cc(=O)oc2c2ccccc21	43.0*	6.2	-34.3	10.4
O=c1[nH]c2ccccc2n1CCCN1CCN(C(c2ccccc2)c2ccccc2)CC1	3.1	·	-21.4	·
Cc1ccc(NC(=O)C2CCCN(S(=O)(=O)c3cnc[nH]3)C2)c(Br)c1 (configuration not stated)	-11.7	5.1	-49.8	-7.1
CCCCN(CCCNC(=O)C1CCN(S(=O)(=O)CC)CC1)c1ccccc1	-9.6	-6.0	-25.9	-5.4
Fc1ccc(COc2ccccc2CNCc2ccncc2)cc1	-1.0	·	-14.0	·
SMILES	Yeast lifespan up	PostGolgi ctrl	BB579 growth dn	PostGolgi yeast
CCCc1ccc(-c2cc(C(=O)N/N=C/c3ccc([N+](=O)[O-])o3)c3ccccc3n2)cc1	-8.7	31.8*	-33.5	5.9
CCc1cc2c(=O)c(Oc3ccccc3F)c(C)oc2c(CN(C)C)c1O	-9.6	-1.8	23.4	50.7*
COc1cc(S(=O)(=O)N2CCOCC2)ccc1NC(=O)COC(=O)C12CC3CC(CC(C3)C1)C2	-4.4	35.3*	-36.2	-10.2
CCOc1ccc2nc(NCCNC(=O)Nc3ccccc3)c(C#N)cc2c1	104.0*	-1.1	30.8	-0.9
O=C(NCC(F)(F)F)Nc1ncccn1	-11.3	21.7	-24.3	-1.1
Cn1c(NCCO)nc2c(c1=O)C1(CCCCC1)Cc1ccccc1-2	-7.0	49.7*	2.1	1.2
Cc1c(C(=O)Nc2ccc(OCc3ccccc3)cc2)cccc1[N+](=O)[O-]	-10.6	-3.8	-54.9	2.6
C#CCn1c(S(=O)(=O)Cc2ccc(F)cc2)nc(-c2ccccc2)c1-c1ccccc1	-0.9	24.8	-38.3	-8.8
Clc1ccc(COc2ccccc2CNCc2cccnc2)cc1	48.6*	5.5	-14.3	8.3
